A short description of data set [1]: AUC (0 to infinity) in ICR mouse at 1 mg/kg, iv by LC-MS/MS analysis. Particulars: in vivo; call rule not given here. The arrangement: dose 1 mg/kg, route intravenous, time infinity. Type of data set: ADME, organism-based.
Data set [2] deals with Epidermal growth factor receptor (Homo sapiens, UniProt P00533). The data set can be described thus: Inhibition of wild type EGFR phosphorylation in EGF-stimulated human A431 cells up to 1000 nM by Western blot method. A digest of the protocol: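 A431 cells lysed in Tris-HCl pH 6.8 buffer with DTT, SDS and glycerol; equal protein amounts resolved on 8% SDS-PAGE, transferred to nitrocellulose and probed for p-EGFR (Y1068), total EGFR, p-AKT (Ser473), total AKT and GAPDH.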
A general note: A western blot detects proteins with antibodies after separation by electrophoresis.

Data set [3] is filed under the species Homo sapiens. The data set can be described thus: Selectivity index, ratio of IC50 for human A431 cells harboring wild type EGFR to IC50 for human NCI-H1975 cells harboring EGFR L858R/T790M double mutant. A digest of the protocol: (§1)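 Cell growth inhibition measured by sulforhodamine B colorimetric assay in H1975 (EGFR L858R/T790M) and A431 (overexpressed wild-type EGFR) cells; IC50 values are means ± SD of at least three independent determinations. Selectivity is taken as the A431:H1975 IC50 ratio.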

For data set [4], the target named is Cytochrome P450 2D6 (Homo sapiens, UniProt P10635). Briefly: Inhibition of human CYP2D6 (unknown origin). Type of data set: ADME.
Data set [5] in a line: AUC (0 to t) in ICR mouse at 10 mg/kg, po by LC-MS/MS analysis. Type of data set: ADME, organism-based. The settings on record: in vivo.
Data set [6] is described as follows: Half life in ICR mouse at 1 mg/kg, iv by LC-MS/MS analysis. Type of data set: ADME, organism-based. Particulars: in vivo.
The nature of data set [7]: Apparent permeability from apical to basolateral side in MDCK2 cells at 2 uM after 2.5 hrs by LC-MS/MS method. Type of data set: ADME, cell-based, Canis lupus familiaris, MDCK-II. The settings on record: dog, MDCK.
Data set [8] in a line: Cmax in ICR mouse at 10 mg/kg, po by LC-MS/MS analysis. Type of data set: ADME, organism-based. On the set-up: dose 10 mg/kg, route oral. The settings on record: in vivo.
Data set [9] can be described thus: Oral bioavailability in ICR mouse at 10 mg/kg by LC-MS/MS analysis. Type of data set: ADME, organism-based. Particulars: in vivo.
Data set [10] in a line: Half life in mouse liver microsomes at 0.1 uM after 60 mins in presence of NADPH by LC-MS/MS analysis. Type of data set: ADME, microsome. A digest of the protocol:
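Human or mouse liver microsomes (0.33 mg/mL protein) in 0.1 M Tris/HCl pH 7.4 with 5 mM MgCl2, 1 mM NADPH, 0.01% DMSO and 0.005% BSA; test compound at 0.1 µM final, 37 °C for 60 min. Aliquots at 0, 7, 17, 30 and 60 min quenched by methanol precipitation, centrifuged and analysed by LC-MS/MS.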
(Liver microsomes are a subcellular fraction often used to study metabolism.)

The subject of data set [11] is Mus musculus. Briefly: Toxicity in Balb/c mouse xenografted with human NCI-H1975 cells assessed as mortality at 50 mg/kg/day, po once daily for 14 days measured every 2 to 3 days during compound dosing. Type of data set: organism-based. The settings on record: in vivo. A general note: Xenograft models place foreign cells or tissue in a host animal.
Data set [12] is described as follows: AUC (0 to infinity) in ICR mouse at 10 mg/kg, po by LC-MS/MS analysis. The arrangement: dose 10 mg/kg, route oral, time infinity. Particulars: in vivo. Type of data set: ADME, organism-based.
Data set [13] concerns the target T1, Cytochrome P450 1A2 (Homo sapiens, UniProt P05177).
T1 sequence (P05177 whole entry): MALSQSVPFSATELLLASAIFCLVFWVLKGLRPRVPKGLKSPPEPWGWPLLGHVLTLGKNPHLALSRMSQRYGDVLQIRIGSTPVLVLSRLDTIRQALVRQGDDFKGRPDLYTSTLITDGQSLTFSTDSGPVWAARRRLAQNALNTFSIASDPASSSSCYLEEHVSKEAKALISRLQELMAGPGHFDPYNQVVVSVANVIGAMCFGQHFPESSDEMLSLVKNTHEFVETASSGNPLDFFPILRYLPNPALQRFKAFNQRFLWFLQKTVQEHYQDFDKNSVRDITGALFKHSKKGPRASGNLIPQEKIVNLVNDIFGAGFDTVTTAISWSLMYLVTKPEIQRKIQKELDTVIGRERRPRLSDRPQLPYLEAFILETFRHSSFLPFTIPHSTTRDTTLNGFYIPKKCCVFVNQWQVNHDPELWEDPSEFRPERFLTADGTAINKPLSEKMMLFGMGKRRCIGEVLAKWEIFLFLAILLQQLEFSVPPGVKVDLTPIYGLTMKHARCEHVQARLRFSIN
The data set can be described thus: Inhibition of human CYP1A2 (unknown origin). Type of data set: ADME.

A short description of data set [14]: Tmax in ICR mouse at 10 mg/kg, po by LC-MS/MS analysis. Type of data set: ADME, organism-based. Particulars: in vivo.
For data set [15], the species on record is Homo sapiens. The data set can be described thus: Selectivity ratio of IC50 for recombinant human GST-tagged EGFR (668 to 1210 residues) expressed in baculovirus expression system to IC50 for recombinant human GST-tagged EGFR L858R/T790M double mutant expressed in baculovirus expression system. A digest of the protocol: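 ELISA-based EGFR tyrosine kinase assay run on wild-type and L858R/T790M enzymes. IC50 values come from at least three independent determinations, reported as means ± SD. Selectivity is the wild-type IC50 divided by the L858R/T790M IC50.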

Data set [16] relates to Mus musculus. The data set can be described thus: Toxicity in Balb/c mouse xenografted with human A431 cells assessed as body weight loss at 50 mg/kg/day, po once daily for 14 days measured every 2 to 3 days during compound dosing. Type of data set: organism-based. Particulars: in vivo. A digest of the protocol: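 A431 or H1975 cells were grown in RPMI-1640 with 10% FBS, and about 2 × 10^6 cells were implanted subcutaneously in the right flank of 4–6-week-old BALB/c mice. At 200–400 mm³, mice were randomized to vehicle or treated groups (n = 6). Dosing was oral, once daily, for 14 days. Body weights were recorded every 2–3 days.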

Data set [17] relates to NCI-H1975. The data set can be described thus: Antiproliferative activity against human NCI-H1975 cells harboring EGFR L858R/T790M double mutant after 72 hrs by SRB assay. Type of data set: functional, cell-based. The settings on record: NCI-H1975, 72 h. A digest of the protocol: as §1
The target of data set [18] is Cytochrome P450 3A4 (Homo sapiens, UniProt P08684). Briefly: Inhibition of human CYP3A4 (unknown origin). Type of data set: ADME.
The subject of data set [19] is Mus musculus. The data set can be described thus: Toxicity in Balb/c mouse xenografted with human A431 cells assessed as mortality at 50 mg/kg/day, po once daily for 14 days measured every 2 to 3 days during compound dosing. Type of data set: organism-based. The settings on record: in vivo.
Data set [20] concerns NCI-H1975. The data set can be described thus: Antitumor activity against human NCI-H1975 cells xenografted in Balb/c mouse assessed as tumor growth inhibition at 50 mg/kg/day, po once daily for 14 days measured every 2 to 3 days during compound dosing relative to control. The settings on record: read-out: TGI. Type of data set: functional. A digest of the protocol:
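BALB/c mice, 4–6 weeks old, implanted subcutaneously in the right flank with about 2 × 10^6 H1975 or A431 cells grown in RPMI-1640 with 10% FBS. At 200–400 mm3 tumors, mice were randomized (six/group) and dosed orally once daily with vehicle or inhibitor for 14 days. Caliper volumes, V = L×W²/2, were taken every 2–3 days; means ± SEM, Student's t test vs vehicle.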

In data set [21] the target is Cytochrome P450 2C19 (Homo sapiens, UniProt P33261). Briefly: Inhibition of human CYP2C19 (unknown origin). Type of data set: ADME.
A short description of data set [22]: Tmax in ICR mouse at 1 mg/kg, iv by LC-MS/MS analysis. Type of data set: ADME, organism-based. Particulars: in vivo.
A short description of data set [23]: AUC (0 to t) in ICR mouse at 1 mg/kg, iv by LC-MS/MS analysis. Type of data set: ADME, organism-based. Particulars: in vivo.
In data set [24] the target is Cytochrome P450 2C9 (Homo sapiens, UniProt P11712). Briefly: Inhibition of human CYP2C9 (unknown origin). Type of data set: ADME.

A value given as a limit tells only on which side of the number the result lay.

Cytochrome P450 3A4, sequence (P08684 whole entry): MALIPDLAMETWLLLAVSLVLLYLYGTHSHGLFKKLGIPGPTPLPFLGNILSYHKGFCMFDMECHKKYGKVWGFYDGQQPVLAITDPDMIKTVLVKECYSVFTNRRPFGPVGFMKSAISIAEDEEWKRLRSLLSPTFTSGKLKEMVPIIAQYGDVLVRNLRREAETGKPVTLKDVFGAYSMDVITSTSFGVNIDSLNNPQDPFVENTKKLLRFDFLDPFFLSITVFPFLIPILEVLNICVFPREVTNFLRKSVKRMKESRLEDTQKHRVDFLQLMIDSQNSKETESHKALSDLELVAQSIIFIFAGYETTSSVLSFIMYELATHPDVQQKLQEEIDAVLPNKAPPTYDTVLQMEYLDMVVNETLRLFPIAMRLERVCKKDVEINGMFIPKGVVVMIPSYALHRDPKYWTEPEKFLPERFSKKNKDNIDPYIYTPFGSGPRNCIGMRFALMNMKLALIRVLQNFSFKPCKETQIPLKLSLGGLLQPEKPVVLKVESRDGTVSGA
Epidermal growth factor receptor, sequence (P00533 whole entry): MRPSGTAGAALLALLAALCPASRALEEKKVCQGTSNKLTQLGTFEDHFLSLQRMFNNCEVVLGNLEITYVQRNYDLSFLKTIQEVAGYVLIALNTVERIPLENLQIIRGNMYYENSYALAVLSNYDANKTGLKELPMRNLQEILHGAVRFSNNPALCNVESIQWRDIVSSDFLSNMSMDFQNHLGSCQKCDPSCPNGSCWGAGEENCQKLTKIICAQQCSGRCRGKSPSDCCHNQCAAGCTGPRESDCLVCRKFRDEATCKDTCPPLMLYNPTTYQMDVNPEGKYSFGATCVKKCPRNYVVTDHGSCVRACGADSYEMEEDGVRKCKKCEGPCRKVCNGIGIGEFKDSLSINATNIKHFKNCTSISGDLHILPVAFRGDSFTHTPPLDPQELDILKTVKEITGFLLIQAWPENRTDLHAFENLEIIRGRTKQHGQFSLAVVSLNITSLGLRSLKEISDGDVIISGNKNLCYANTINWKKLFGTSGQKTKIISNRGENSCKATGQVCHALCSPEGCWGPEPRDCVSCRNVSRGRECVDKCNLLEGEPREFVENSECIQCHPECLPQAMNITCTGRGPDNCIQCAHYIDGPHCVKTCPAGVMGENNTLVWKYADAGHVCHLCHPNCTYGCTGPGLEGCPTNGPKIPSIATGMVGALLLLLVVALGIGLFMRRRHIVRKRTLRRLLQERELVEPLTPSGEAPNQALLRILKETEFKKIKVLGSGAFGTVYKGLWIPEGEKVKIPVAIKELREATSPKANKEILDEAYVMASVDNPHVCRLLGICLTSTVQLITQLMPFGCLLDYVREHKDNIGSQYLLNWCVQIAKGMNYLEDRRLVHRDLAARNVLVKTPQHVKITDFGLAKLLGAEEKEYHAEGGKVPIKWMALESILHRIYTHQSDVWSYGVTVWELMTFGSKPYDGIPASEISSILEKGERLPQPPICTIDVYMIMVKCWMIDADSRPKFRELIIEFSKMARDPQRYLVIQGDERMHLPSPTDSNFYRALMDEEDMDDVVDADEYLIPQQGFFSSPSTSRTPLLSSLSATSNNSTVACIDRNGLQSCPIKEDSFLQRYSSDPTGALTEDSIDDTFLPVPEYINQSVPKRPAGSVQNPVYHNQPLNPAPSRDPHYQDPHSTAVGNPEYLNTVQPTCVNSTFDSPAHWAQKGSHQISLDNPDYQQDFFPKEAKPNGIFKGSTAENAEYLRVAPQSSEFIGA
Cytochrome P450 2D6, sequence (P10635 whole entry): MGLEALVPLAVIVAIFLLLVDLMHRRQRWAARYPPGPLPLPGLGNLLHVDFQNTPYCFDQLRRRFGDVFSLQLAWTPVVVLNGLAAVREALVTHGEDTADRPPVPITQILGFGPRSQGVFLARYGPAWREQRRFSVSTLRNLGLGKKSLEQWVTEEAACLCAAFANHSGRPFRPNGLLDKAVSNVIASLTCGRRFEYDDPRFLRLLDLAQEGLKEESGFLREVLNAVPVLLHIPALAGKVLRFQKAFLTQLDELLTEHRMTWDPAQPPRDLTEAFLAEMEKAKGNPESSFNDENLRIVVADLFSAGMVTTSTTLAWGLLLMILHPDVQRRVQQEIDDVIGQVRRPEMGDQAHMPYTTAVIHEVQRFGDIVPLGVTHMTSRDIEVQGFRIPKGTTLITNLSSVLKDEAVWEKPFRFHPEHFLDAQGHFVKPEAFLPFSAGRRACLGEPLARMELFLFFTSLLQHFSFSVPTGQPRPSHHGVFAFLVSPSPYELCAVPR
Cytochrome P450 2C9, sequence (P11712 whole entry): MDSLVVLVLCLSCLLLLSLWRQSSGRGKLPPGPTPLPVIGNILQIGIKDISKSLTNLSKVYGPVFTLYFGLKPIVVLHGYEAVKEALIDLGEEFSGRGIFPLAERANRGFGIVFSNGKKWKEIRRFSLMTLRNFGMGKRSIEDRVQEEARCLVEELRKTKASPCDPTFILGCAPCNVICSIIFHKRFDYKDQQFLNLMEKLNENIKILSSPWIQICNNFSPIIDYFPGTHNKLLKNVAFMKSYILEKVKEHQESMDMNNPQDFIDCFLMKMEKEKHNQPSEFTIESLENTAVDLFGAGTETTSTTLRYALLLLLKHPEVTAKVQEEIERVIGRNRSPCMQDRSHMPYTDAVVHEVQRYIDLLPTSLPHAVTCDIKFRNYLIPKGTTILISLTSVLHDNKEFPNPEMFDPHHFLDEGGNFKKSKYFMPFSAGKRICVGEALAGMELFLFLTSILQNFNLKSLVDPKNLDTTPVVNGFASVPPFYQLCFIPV
Cytochrome P450 2C19, sequence (P33261 whole entry): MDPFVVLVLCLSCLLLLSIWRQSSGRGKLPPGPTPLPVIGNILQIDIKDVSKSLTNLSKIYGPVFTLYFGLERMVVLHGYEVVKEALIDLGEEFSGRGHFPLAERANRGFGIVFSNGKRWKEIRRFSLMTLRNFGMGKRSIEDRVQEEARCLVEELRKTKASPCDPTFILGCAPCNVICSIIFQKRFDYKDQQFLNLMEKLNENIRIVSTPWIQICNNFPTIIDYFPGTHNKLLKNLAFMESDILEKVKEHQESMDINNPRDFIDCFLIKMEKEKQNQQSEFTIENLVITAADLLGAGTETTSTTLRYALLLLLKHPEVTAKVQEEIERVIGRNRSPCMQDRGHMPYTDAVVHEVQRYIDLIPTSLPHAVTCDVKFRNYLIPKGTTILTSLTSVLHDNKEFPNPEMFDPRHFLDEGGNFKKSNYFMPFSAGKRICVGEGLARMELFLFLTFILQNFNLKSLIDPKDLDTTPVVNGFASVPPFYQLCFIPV

For the compound `C=CC(=O)Nc1cccc(-n2c(=O)n(C(C)C)c(=O)c3cnc(Nc4ccc(N5CCN(C)CC5)cc4OC)nc32)c1`, the AUC(0-inf) (usually the area under the concentration-time curve extrapolated to infinity) was determined as 186 ng·h/mL in data set [1] and 658 ng·h/mL in data set [12]. Besides, the “inhibition (INH)” value in data set [2] is “Not Active”. Moreover, the Ratio IC50 in [3] came to 36; in data set [15], 263. For the same compound, the IC50 (as a rule, the concentration needed to halve the response being measured) in [4] was > 50 µM; in [13], > 50 µM; in [17], 44 nM; in data set [18], 23.9 µM; in [21] it was > 50 µM; in data set [24], > 50 µM. Moreover, the AUC(0-t) (usually exposure summed from dosing to a finite time, without extrapolation to infinity) in data set [5] came out at 650 ng·h/mL; in data set [23], 181 ng·h/mL. Also, the half-life – broadly, how long it takes for the measured level to halve – in [6] was 54 min. Moreover, the Papp A→B (in general, the apparent permeability from the apical to the basolateral side of a cell layer) at 2.5 h, 2 µM in data set [7] came out at 1.5 ×10⁻⁶ cm/s. Moreover, in data set [8], the Cmax – broadly, the maximum level reached in the sampled fluid or tissue – is 271 ng/mL. Further, the bioavailability (in general, the share of a dose that reaches the circulation, judged against a reference dose that is usually intravenous) in data set [9] worked out at 35%. In [10], the half-life at 0.1 µM is 46.1 min. For the same compound, the Activity result in [11], in data set [16] and in data set [19] was “Non-Toxic” throughout. The Tmax (usually the time at which the peak concentration occurs) was 2 h in data set [14] and 6 min in data set [22]. In data set [20], the inhibition in vivo at 50 mg/kg/day was determined as 73%.

For the origin of these results see ChEMBL document CHEMBL4118273, “Design, Synthesis, and Biological Evaluation of Pyrimido[4,5- d]pyrimidine-2,4(1 H,3 H)-diones as Potent and Selective Epidermal Growth Factor Receptor (EGFR) Inhibitors against L858R/T790M Resistance Mutation” (J Med Chem, 2018).
